Experimental data reported in ChEMBL document CHEMBL1268901, “Synthesis and in vitro antiviral activities of 3'-fluoro (or chloro) and 2',3'-difluoro 2',3'-dideoxynucleoside analogs against hepatitis B and C viruses” (Bioorg Med Chem, 2010).
≈ marks a conversion by molar mass, not a printed value.

Legend:
Hepatitis C virus = test: Antiviral activity against HCV 1a infected in human HuH7 cells assessed as reduction of viral RNA level at 20 ug/ml […] by QRT-PCR analysis; type: functional, Hepacivirus hominis; conditions: subtype 1a, Huh-7
Duck hepatitis B virus [1] = test: Antiviral activity against DHBV infected in duck hepatocytes assessed as inhibition of viral DNA replication after 15 days; conditions: Hepatocyte, 360 h
Hepatitis B virus [2] = test: Antiviral activity against HBV infected in human HepG2(2.2.15) cells assessed as inhibition of viral replication after 2 days; type: functional, organism-based; conditions: HepG2 2.2.15, 48 h
Duck hepatitis B virus [3] = test: Antiviral activity against DHBV infected in duck hepatocytes assessed as inhibition of viral DNA replication at 10 ug/ml after 15 days relative to control; conditions: Hepatocyte, 360 h
[4] = Cytotoxicity against human HuH7 cells after 2 days by XTT assay; type: cell-based, Huh-7
How it was run: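 Huh-7 cells seeded at 1 × 10⁵ cells/well, allowed to attach 6–8 h, then medium replaced with compound at 200, 100, 50, 10 and 1 µg/mL; DMSO control. Incubated 2 days at 37 °C, XTT reagent added for 4 h at 37 °C, absorbance read at 450–500 nm; CC50 reported.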

Hepatitis B virus [5] = test: Antiviral activity against HBV infected in human HepG2(2.2.15) cells assessed as inhibition of viral replication at 10 ug/ml […] relative to control; type: functional; conditions: HepG2 2.2.15, 48 h
Hepatitis B virus [6] = test: Antiviral activity against HBV infected in human HepG2(2.2.15) cells assessed as inhibition of viral replication at 5 ug/ml […] relative to control; type: functional; conditions: HepG2 2.2.15, 48 h
Duck hepatitis B virus [7] = test: Antiviral activity against DHBV infected in duck hepatocytes assessed as inhibition of viral DNA replication at 1 ug/ml after 15 days relative to control; conditions: Hepatocyte, 360 h
Duck hepatitis B virus [8] = test: Antiviral activity against DHBV infected in duck hepatocytes assessed as inhibition of viral DNA replication at 5 ug/ml after 15 days relative to control; conditions: Hepatocyte, 360 h
Duck hepatitis B virus [9] = test: Antiviral activity against DHBV infected in duck hepatocytes assessed as inhibition of viral DNA replication at 0.5 to 1 ug/ml after 15 days relative to control
Hepatitis B virus [10] = test: Antiviral activity against HBV infected in human HepG2(2.2.15) cells assessed as inhibition of viral replication at 0.5 to 1 ug/ml […] relative to control; type: functional

O=c1[nH]c(=O)n([C@H]2C[C@@H](Cl)[C@@H](CO)O2)cc1F
inhibition at 20 µg/mL (Hepatitis C virus): 30% | EC50 (Duck hepatitis B virus [1]): 10 µg/mL (≈ 37.8 µM) | EC50 (Hepatitis B virus [2]): 10 µg/mL (≈ 37.8 µM) | inhibition at 10 µg/mL (Duck hepatitis B virus [3]): 50% | CC50 at 48 h [4]: > 200 µg/mL | inhibition at 10 µg/mL (Hepatitis B virus [5]): 50%

Cc1cn([C@H]2C[C@H](Cl)[C@@H](CO)O2)c(=O)[nH]c1=O
inhibition at 20 µg/mL (Hepatitis C virus): 0% | EC50 (Duck hepatitis B virus [1]): 10 µg/mL (≈ 38.4 µM) | EC50 (Hepatitis B virus [2]): 10 µg/mL (≈ 38.4 µM) | inhibition at 10 µg/mL (Duck hepatitis B virus [3]): 55% | CC50 at 48 h [4]: > 200 µg/mL | inhibition at 10 µg/mL (Hepatitis B virus [5]): 56%

O=c1[nH]c(=O)n([C@H]2C[C@H](Cl)[C@@H](CO)O2)cc1F
inhibition at 20 µg/mL (Hepatitis C virus): 0% | inhibition at 10 µg/mL (Duck hepatitis B virus [3]): 0% | CC50 at 48 h [4]: > 200 µg/mL | inhibition at 10 µg/mL (Hepatitis B virus [5]): 0%

O=c1[nH]c(=O)n([C@H]2C[C@H](F)[C@@H](CO)O2)cc1F
inhibition at 20 µg/mL (Hepatitis C virus): 28% | inhibition at 10 µg/mL (Duck hepatitis B virus [3]): 0% | CC50 at 48 h [4]: > 100 µg/mL | inhibition at 10 µg/mL (Hepatitis B virus [5]): 0%

O=c1[nH]c(=S)ccn1[C@H]1C[C@H](F)[C@@H](CO)O1
inhibition at 20 µg/mL (Hepatitis C virus): 0% | inhibition at 10 µg/mL (Duck hepatitis B virus [3]): 25% | CC50 at 48 h [4]: > 100 µg/mL | inhibition at 10 µg/mL (Hepatitis B virus [5]): 20%

O=c1[nH]c(=O)n([C@H]2C[C@H](F)[C@@H](CO)O2)cc1C(F)(F)F
inhibition at 20 µg/mL (Hepatitis C virus): 25% | inhibition at 10 µg/mL (Duck hepatitis B virus [3]): 20% | CC50 at 48 h [4]: > 100 µg/mL | inhibition at 10 µg/mL (Hepatitis B virus [5]): 20%

CCc1cn([C@H]2C[C@H](F)[C@@H](CO)O2)c(=O)[nH]c1=O
inhibition at 20 µg/mL (Hepatitis C virus): 0% | inhibition at 10 µg/mL (Duck hepatitis B virus [3]): 0% | CC50 at 48 h [4]: > 200 µg/mL | inhibition at 10 µg/mL (Hepatitis B virus [5]): 0%

O=c1[nH]c(=O)n([C@H]2C[C@H](F)[C@@H](CO)O2)cc1CO
inhibition at 20 µg/mL (Hepatitis C virus): 30% | EC50 (Duck hepatitis B virus [1]): 1 µg/mL (≈ 3.84 µM) | EC50 (Hepatitis B virus [2]): 5 µg/mL (≈ 19.2 µM) | inhibition at 5 µg/mL (Hepatitis B virus [6]): 50% | inhibition at 1 µg/mL (Duck hepatitis B virus [7]): 50% | inhibition at 10 µg/mL (Duck hepatitis B virus [3]): 75% | CC50 at 48 h [4]: > 200 µg/mL | inhibition at 10 µg/mL (Hepatitis B virus [5]): 58%

O=c1[nH]c(=O)n([C@H]2C[C@H](F)[C@@H](CO)O2)cc1O
inhibition at 20 µg/mL (Hepatitis C virus): 0% | inhibition at 10 µg/mL (Duck hepatitis B virus [3]): 0% | CC50 at 48 h [4]: > 100 µg/mL | inhibition at 10 µg/mL (Hepatitis B virus [5]): 0%

O=c1[nH]c(=S)c(F)cn1[C@H]1C[C@H](F)[C@@H](CO)O1
inhibition at 20 µg/mL (Hepatitis C virus): 0% | inhibition at 10 µg/mL (Duck hepatitis B virus [3]): 0% | CC50 at 48 h [4]: > 100 µg/mL | inhibition at 10 µg/mL (Hepatitis B virus [5]): 0%

O=c1ccn([C@@H]2O[C@H](CO)[C@@H](F)[C@H]2F)c(=O)[nH]1
inhibition at 20 µg/mL (Hepatitis C virus): 0% | inhibition at 10 µg/mL (Duck hepatitis B virus [3]): 0% | CC50 at 48 h [4]: > 200 µg/mL | inhibition at 10 µg/mL (Hepatitis B virus [5]): 0%

Cc1cn([C@@H]2O[C@H](CO)[C@@H](F)[C@H]2F)c(=O)[nH]c1=O
inhibition at 20 µg/mL (Hepatitis C virus): 0% | inhibition at 10 µg/mL (Duck hepatitis B virus [3]): 0% | CC50 at 48 h [4]: > 100 µg/mL | inhibition at 10 µg/mL (Hepatitis B virus [5]): 0%

O=c1[nH]c(=O)n([C@H]2C[C@H](F)[C@@H](CO)O2)cc1I
inhibition at 20 µg/mL (Hepatitis C virus): 40% | EC50 (Duck hepatitis B virus [1]): 5 µg/mL (≈ 14 µM) | EC50 (Hepatitis B virus [2]): 5 µg/mL (≈ 14 µM) | inhibition at 5 µg/mL (Hepatitis B virus [6]): 50% | inhibition at 5 µg/mL (Duck hepatitis B virus [8]): 50% | inhibition at 10 µg/mL (Duck hepatitis B virus [3]): 63% | CC50 at 48 h [4]: < 100 µg/mL | inhibition at 10 µg/mL (Hepatitis B virus [5]): 60%

Nc1ccn([C@@H]2CS[C@H](CO)O2)c(=O)n1 [LAMIVUDINE]
inhibition (INH) (Duck hepatitis B virus [9]): 96% | EC50 (Duck hepatitis B virus [1]): 0.05 µg/mL (≈ 0.218 µM) | inhibition (INH) (Hepatitis B virus [10]): 88%

NC(=O)c1ncn([C@@H]2O[C@H](CO)[C@@H](O)[C@H]2O)n1 [RIBAVIRIN]
inhibition at 20 µg/mL (Hepatitis C virus): 50%
